Measured values reported in ChEMBL document CHEMBL4308830, “Design, Synthesis, and Characterization of 4-Undecylpiperidine-2-carboxamides as Positive Allosteric Modulators of the Serotonin (5-HT) 5-HT2C Receptor” (J Med Chem, 2018).
Active and inactive are the calls of the source. The rule behind the calls is not given here.

Key:
CHO = assay: Cytotoxicity against CHO cells at 0.1 to 1000 nM after 1 hrs by LDH release assay; type: cell-based, Cricetulus griseus; conditions: chinese hamster, 1 µM
Procedure, shortened: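 Lactate dehydrogenase release assay for cytotoxicity, compounds tested at 0.1 nM and 1 μM.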

[1] = biological target: T1, 5-hydroxytryptamine receptor 2C (Homo sapiens) (UniProt P28335); assay: Intrinsic agonist activity at human 5-HT2CR expressed in CHO cells assessed as induction of intracellular calcium release at 1 nM incubated for 15 mins measured every 1 sec for 120 secs by calcium-4 dye based FLIPR assay; type: functional, cell-based
T1 sequence (whole entry): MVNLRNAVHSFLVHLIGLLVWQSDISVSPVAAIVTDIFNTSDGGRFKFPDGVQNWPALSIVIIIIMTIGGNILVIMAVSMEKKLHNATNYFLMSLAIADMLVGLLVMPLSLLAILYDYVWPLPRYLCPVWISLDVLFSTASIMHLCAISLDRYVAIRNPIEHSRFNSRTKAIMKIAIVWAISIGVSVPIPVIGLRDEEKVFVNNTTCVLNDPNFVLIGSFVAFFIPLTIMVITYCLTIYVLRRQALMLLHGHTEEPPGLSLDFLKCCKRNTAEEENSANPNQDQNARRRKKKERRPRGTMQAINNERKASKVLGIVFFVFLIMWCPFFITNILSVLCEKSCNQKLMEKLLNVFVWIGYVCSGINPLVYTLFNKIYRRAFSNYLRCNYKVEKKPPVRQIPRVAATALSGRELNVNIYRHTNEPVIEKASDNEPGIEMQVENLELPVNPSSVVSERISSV
Procedure, shortened: (§1)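 CHO cells stably expressing human unedited INI 5-HT2CR were plated, serum-starved 3 h, then loaded with Calcium 4 dye plus 2.5 mM probenecid (60 min 37 °C, then 15 min RT). Compound (1 nM) was added; the read after this addition gave intrinsic agonism. 5-HT (10 pM–10 μM) followed 15 min later. FLIPR-TETRA: 10 s baseline, 1 s reads for 120 s after compound and 360 s after 5-HT. Emax came from 4-parameter fits, ≥3 biological replicates in triplicate.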

[2] = biological target: T1, 5-hydroxytryptamine receptor 2C (Homo sapiens); assay: Positive allosteric modulation of human 5-HT2CR expressed in CHO cells assessed as 5-HT-induced intracellular calcium release at 1 nM preincubated for 15 mins followed by 5-HT addition by calcium-4 dye based FLIPR assay (reference value: 100%); type: functional, cell-based; procedure, shortened: as §1

| SMILES | Activity (CHO) | Activity [1] | Emax [2] |
| --- | --- | --- | --- |
| O=C(N[C@H](CO)[C@H](O)c1ccccc1)[C@H]1C[C@@H](C2CCCCC2)CCN1 | Non-Toxic | inactive | 104% |
| CCCCCCCCCCC[C@@H]1CCN[C@H](C(=O)NC[C@H](O)CO)C1 | – | inactive | 114% |
| O=C(N[C@H](CO)[C@H](O)c1ccccc1)[C@@H]1C[C@H](CCC2CCCCC2)CCN1 | – | inactive | 96% |
| CC1CCC(CC[C@H]2CCN[C@@H](C(=O)N[C@@H](CO)[C@@H](O)c3ccccc3)C2)CC1 (stereo partly drawn) | – | inactive | 116% |
| O=C(N[C@H](CO)[C@H](O)c1ccccc1)[C@@H]1C[C@H](C2CCCCC2)CCN1 | Non-Toxic | inactive | 105% |
| O=C(N[C@H](CO)[C@H](O)c1ccccc1)[C@H]1C[C@@H](CCC2CCCCC2)CCN1 | Non-Toxic | inactive | 89.6% |
| CCCCCCCCCCC[C@@H]1CCN[C@H](C(=O)N[C@@H](CO)C(=O)OC)C1 | – | inactive | 99.6% |
| CCCCCCCCCCC[C@@H]1CCN[C@H](C(=O)N[C@@H](CO)[C@@H](O)c2ccccc2)C1 | – | inactive | 109% |
| CCCCCCCCCCC[C@@H]1CCN[C@H](C(=O)NC(CO)CO)C1 (relative stereo) | Non-Toxic | inactive | 108% |
| CC1CCC(CC[C@@H]2CCN[C@H](C(=O)N[C@@H](CO)[C@@H](O)c3ccccc3)C2)CC1 (stereo partly drawn) | – | inactive | 107% |
| CCCCCCCCCCC[C@@H]1CCN[C@H](C(=O)NCCO)C1 (relative stereo) | Non-Toxic | inactive | 108% |
| CCCCCCCCCCC[C@@H]1CCN[C@H](C(=O)N[C@H](CO)[C@@H](C)O)C1 | – | inactive | 111% |
| CCCCCCCCCCC[C@@H]1CCN[C@H](C(=O)NCCN2CCOCC2)C1 (relative stereo) | – | inactive | 107% |
| CCCCCCCCCCC[C@H]1CCN[C@@H](C(=O)N[C@@H](CO)[C@@H](O)c2ccccc2)C1 | – | inactive | 102% |
| CCCCCCCCCCC[C@H]1CCN[C@@H](C(=O)N[C@H](CO)[C@H](O)c2ccccc2)C1 | – | inactive | 93.9% |
| CCCCCCCCCCC[C@@H]1CCN[C@H](C(=O)N[C@H](C(=O)OC)[C@H](C)O)C1 | – | inactive | 102% |
| CCCCCCCCCCC[C@@H]1CCN[C@H](C(=O)NC[C@@H](O)CO)C1 | – | inactive | 106% |
| CCCCCCCCCCC[C@@H]1CCN[C@H](C(=O)O)C1 (relative stereo) | – | inactive | 109% |
| CCCCCCCCCCC[C@@H]1CCN[C@H](C(=O)NC[C@H](O)CCl)C1 | Non-Toxic | inactive | 114% |
| CCCCCCCCCCC[C@@H]1CCN[C@H](C(=O)N[C@@H](Cc2ccc(O)cc2)C(=O)OC)C1 | – | inactive | 104% |
| CCCCCCCCCCC[C@@H]1CCN[C@H](C(=O)N[C@@H](Cc2cc3ccccc3[nH]2)C(=O)OC)C1 | – | inactive | 102% |
| CCCCCCCCCCC[C@@H]1CCN[C@H](C(=O)N[C@H](CO)[C@H](O)c2ccccc2)C1 | Non-Toxic | inactive | 85.1% |
| CCCCCCCCCCC[C@@H]1CCN[C@H](C(=O)N[C@@H](CO)[C@H](C)O)C1 | – | inactive | 112% |
